The results in this text go back to ChEMBL document CHEMBL5357037, “Scaffold hopping based designing of selective ALDH1A1 inhibitors to overcome cyclophosphamide resistance: synthesis and biological evaluation” (RSC Med Chem, 2024).

The source made the active and inactive calls. No cut-off for these calls is given here.

In data set [1] the test system is MIA PaCa-2. Briefly: Reversal of Mafosfamide resistance in human MIAPaCa-2 cells assessed as increase in Mafosfamide sensitivity by measuring reduction in cell viability measured after 19 hrs in presence of Mafosfamide by MTT assay. Type of data set: functional, cell-based. The essentials: (§1)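 A549 and MIA PaCa-2 cells, chosen for high ALDH1A1 expression, were obtained from NCCS. Viability was measured by MTT. Combination arms paired mafosfamide with ALDH1A1 inhibitors. Combination indices were calculated with the Chou–Talalay equation.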
(Tetrazolium assays rely on reduction of a dye to a coloured formazan, in cell work by metabolically active cells.)

Data set [2] deals with A549. Briefly: Synergistic anticancer activity against human A549 cells assessed as combination index incubated for 19 hrs in presence of Mafosfamide by MTT assay. In kind it is functional. Summed up: as §1
The target of data set [3] is T1, Aldehyde dehydrogenase, mitochondrial (Homo sapiens, UniProt P05091).
T1 sequence (P05091 whole entry): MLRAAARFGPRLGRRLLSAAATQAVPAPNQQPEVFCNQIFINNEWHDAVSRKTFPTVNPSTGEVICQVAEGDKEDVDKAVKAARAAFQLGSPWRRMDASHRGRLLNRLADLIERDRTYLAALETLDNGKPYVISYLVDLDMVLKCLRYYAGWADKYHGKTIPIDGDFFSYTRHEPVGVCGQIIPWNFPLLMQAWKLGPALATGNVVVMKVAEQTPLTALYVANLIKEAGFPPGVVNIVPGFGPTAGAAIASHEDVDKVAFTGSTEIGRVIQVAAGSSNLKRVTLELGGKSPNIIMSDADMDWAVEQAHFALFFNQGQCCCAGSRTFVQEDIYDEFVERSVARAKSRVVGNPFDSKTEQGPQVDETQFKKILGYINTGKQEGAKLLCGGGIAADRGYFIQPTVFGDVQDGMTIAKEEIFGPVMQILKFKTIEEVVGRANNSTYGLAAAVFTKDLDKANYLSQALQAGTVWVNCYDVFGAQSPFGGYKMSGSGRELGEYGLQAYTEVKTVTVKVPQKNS
Briefly: Inhibition of human ALDH2 using acetaldehyde as substrate preincubated with enzyme for 15 mins followed by substrate addition in presence of NAD+ and measured for 5 mins by spectrophotometric analysis. The essentials:
(§2)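 Human recombinant ALDH1A1, ALDH2 or ALDH3A1 preincubated with test compounds for 15 min at 25 °C. NADH absorbance read kinetically for 5 min. IC50 fitted from five concentrations vs %inhibition. Single-point final concentrations were 10 μM for ALDH1A1 and 100 μM for ALDH2 and ALDH3A1.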

Data set [4] concerns A549. Briefly: Anticancer activity against human A549 cells assessed as reduction in cell viability incubated for 19 hrs by MTT assay. Type of data set: functional, cell-based. The essentials: as §1
Data set [5] has as its target T2, Aldehyde dehydrogenase 1A1 (Homo sapiens, UniProt P00352).
T2 sequence (P00352 whole entry): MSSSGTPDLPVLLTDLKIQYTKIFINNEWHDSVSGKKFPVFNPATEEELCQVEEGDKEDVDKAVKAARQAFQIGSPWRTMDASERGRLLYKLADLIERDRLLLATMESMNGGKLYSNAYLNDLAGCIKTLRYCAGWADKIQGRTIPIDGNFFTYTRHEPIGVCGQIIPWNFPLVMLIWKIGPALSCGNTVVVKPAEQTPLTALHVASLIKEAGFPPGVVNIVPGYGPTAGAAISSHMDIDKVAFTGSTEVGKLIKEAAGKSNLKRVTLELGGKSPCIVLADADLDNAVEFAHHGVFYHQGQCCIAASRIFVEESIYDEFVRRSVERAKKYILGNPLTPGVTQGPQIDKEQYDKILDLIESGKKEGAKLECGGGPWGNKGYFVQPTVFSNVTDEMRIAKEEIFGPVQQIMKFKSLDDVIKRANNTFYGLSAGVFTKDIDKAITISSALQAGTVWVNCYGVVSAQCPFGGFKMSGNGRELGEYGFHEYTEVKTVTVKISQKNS
Briefly: Inhibition of human ALDH1A1 using propionaldehyde as substrate preincubated with enzyme for 15 mins followed by substrate addition in presence of NAD+ and measured for 5 mins by spectrophotometric analysis. Summed up: as §2

The subject of data set [6] is A549. Briefly: Reversal of Mafosfamide resistance in human A549 cells assessed as increase in Mafosfamide sensitivity by measuring reduction in cell viability measured after 19 hrs in presence of Mafosfamide by MTT assay. In kind it is functional, cell-based. The essentials:
as §1

In data set [7] the test system is MIA PaCa-2. Briefly: Anticancer activity against human MIAPaCa-2 cells assessed as reduction in cell viability incubated for 19 hrs by MTT assay. In kind it is functional, cell-based. The essentials:
as §1

Data set [8] deals with MIA PaCa-2. Briefly: Synergistic anticancer activity against human MIAPaCa-2 cells assessed as combination index incubated for 19 hrs in presence of Mafosfamide by MTT assay. In kind it is functional. The essentials: as §1
The target in data set [9] is T3, Aldehyde dehydrogenase, dimeric NADP-preferring (Homo sapiens, UniProt P30838).
T3 sequence (P30838 whole entry): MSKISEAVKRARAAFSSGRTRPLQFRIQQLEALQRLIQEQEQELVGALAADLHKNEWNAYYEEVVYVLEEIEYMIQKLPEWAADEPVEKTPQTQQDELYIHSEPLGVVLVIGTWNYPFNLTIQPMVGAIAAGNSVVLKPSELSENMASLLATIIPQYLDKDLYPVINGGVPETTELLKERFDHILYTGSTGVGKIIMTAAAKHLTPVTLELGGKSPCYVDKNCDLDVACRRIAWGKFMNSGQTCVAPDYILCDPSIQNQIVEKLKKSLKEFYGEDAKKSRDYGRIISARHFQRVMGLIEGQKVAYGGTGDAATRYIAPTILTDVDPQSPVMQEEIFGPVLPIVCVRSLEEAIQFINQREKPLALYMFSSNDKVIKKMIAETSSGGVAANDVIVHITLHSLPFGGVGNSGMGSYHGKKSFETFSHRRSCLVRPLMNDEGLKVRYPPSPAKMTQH
Briefly: Inhibition of human ALDH3A1 using 4-nitrobenzaldehyde as substrate preincubated with enzyme for 15 mins followed by substrate addition in presence of NAD+ and measured for 5 mins by spectrophotometric analysis. Summed up:
as §2

The nature of data set [10]: Lipid-water partition coefficient, logP of the compound. Type of data set: physicochemical.
In data set [11] the target is T4, Aldehyde dehydrogenase, dimeric NADP-preferring (Homo sapiens) (UniProt P30838).
T4 sequence (whole entry): T3 sequence (P30838 whole entry)
Briefly: Inhibition of human ALDH3A1 using 4-nitrobenzaldehyde as substrate at 100 uM preincubated with enzyme for 15 mins followed by substrate addition in presence of NAD+ and measured for 5 mins by spectrophotometric analysis. The conditions noted are these: time 20.0 min. Summed up:
as §2

For data set [12], the target named is T5, Aldehyde dehydrogenase 1A1 (Homo sapiens) (UniProt P00352).
T5 sequence (whole entry): T2 sequence (P00352 whole entry)
Briefly: Inhibition of human ALDH1A1 using propionaldehyde as substrate at 10 uM preincubated with enzyme for 15 mins followed by substrate addition in presence of NAD+ and measured for 5 mins by spectrophotometric analysis. The conditions noted are these: time 20.0 min. Summed up:
as §2

The target in data set [13] is T6, Aldehyde dehydrogenase, mitochondrial (Homo sapiens) (UniProt P05091).
T6 sequence (whole entry): T1 sequence (P05091 whole entry)
Briefly: Inhibition of human ALDH2 using acetaldehyde as substrate at 100 uM preincubated with enzyme for 15 mins followed by substrate addition in presence of NAD+ and measured for 5 mins by spectrophotometric analysis. The conditions noted are these: time 20.0 min. Summed up:
as §2

The subject of data set [14] is MIA PaCa-2. Briefly: Anticancer activity against human MIAPaCa-2 cells assessed as reduction in cell viability at 315 uM incubated for 19 hrs by MTT assay. Type of data set: functional, cell-based.
Data set [15] concerns A549. Briefly: Anticancer activity against human A549 cells assessed as reduction in cell viability at 370 uM incubated for 19 hrs by MTT assay. In kind it is functional, cell-based.

A word on the IC50: it is the midpoint of a concentration-inhibition curve. The term logP denotes the decadic logarithm of the partition coefficient of the neutral form, usually between octanol and water. A high value points to a more lipophilic compound. Take `CN(C)c1ccc(-c2nc3ccccc3n2Cc2ccccc2)cc1`: the outcome in the data set with MIA PaCa-2 [1] and in the data set with A549 [6] was Active. Also, the results for the CI in the data set on A549 [2] and with MIA PaCa-2 [8] were 0.69 and 0.81, respectively. For the same compound, the half-inhibitory concentration (IC50) entry in [3] is “Not Active”; in data set [5], 0.55 µM; in [9], “Not Active”. Also, the result with A549 [4] and in the data set on MIA PaCa-2 [7] was inactive. The compound also had a lipophilicity (logP) in data set [10] of 4.17.

Take `CN(C)c1ccc(Cn2c(-c3ccc(N(C)C)cc3)nc3ccccc32)cc1`: the inhibition entry in data set [11], in data set [12] and in data set [13] was “inactive” in each case. Further, the logP in [10] stood at 4.02.

For `c1ccc(Cn2c(-c3ccccc3)nc3ccccc32)cc1`, the concentration for half-maximal inhibition (IC50) in data set [3] (read-out: IC50) was found to be 95.6 µM; in data set [5], 8.67 µM; in data set [9] (read-out: IC50), 98.3 µM. Also, the logP in [10] is 4.19.

On to `Clc1ccc(-c2nc3ccccc3n2Cc2ccccc2)cc1`, for which the outcome in the data set with MIA PaCa-2 [1], in the data set on MIA PaCa-2 [14], in the data set on A549 [6] and in the data set on A549 [15] was Active. Moreover, the CI was 0.91 with A549 [2] and 0.98 in the data set with MIA PaCa-2 [8]. Moreover, the figures for the half-inhibitory concentration (IC50) entry in data set [3], in data set [5] and in data set [9] were “Not Active”, 0.32 µM and “Not Active”, respectively. In data set [10], this compound had a logP of 4.73.

On to `COc1ccc(-c2nc3ccccc3n2Cc2ccccc2)cc1`, for which the outcome in the data set on MIA PaCa-2 [1] and with A549 [6] was Active. Besides, the CI is 0.74 in the data set on A549 [2] and 0.84 in the data set with MIA PaCa-2 [8]. The IC50 result in data set [3] is “Not Active”; in data set [5], 1.63 µM; in [9] it was “Not Active”. In addition, the outcome in the data set on A549 [4] and in the data set on MIA PaCa-2 [7] was inactive. Further, the logP in [10] was found to be 4.19.

`CC(C)CCn1c(CN2CCN(C(=O)C3CC3)CC2)nc2c1c(=O)n(C)c(=O)n2C`: the result in the data set with MIA PaCa-2 [1] and in the data set with A549 [6] was Active.
